In ChEMBL document CHEMBL1649477, “Trypanothione reductase high-throughput screening campaign identifies novel classes of inhibitors with antiparasitic activity” (Antimicrob Agents Chemother, 2009):
“And” between values parts separate entries of the source, which are not always exact repeats. Equal values may be shown once.

Key:
Liver microsomes = test: Intrinsic clearance in human liver microsomes assessed per mg of protein by liquid chromatography-mass spectrometry; type: ADME, Microsome
In short: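 Compound is incubated with human liver microsomes and NADPH, and parent loss is followed by LC-MS. Concentration versus time is fitted to exponential decay to give the first-order depletion rate constant. In vitro CLint and predicted hepatic extraction ratio are calculated from that constant.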

[1] = Solubility of the compound at pH 2; type: physicochemical; conditions: buffer
[2] = Dissociation constant, pKa of the compound; type: physicochemical
[3] = Distribution coefficient, log D of the compound at pH 7.4; type: physicochemical; conditions: octanol/water
[4] = Solubility of the compound at pH 6.5; type: physicochemical; conditions: buffer
Plasmodium falciparum = test: Antiplasmodial activity against Plasmodium falciparum 3D7 erythrocytic stage; type: functional, organism-based
[5] = Cytotoxicity against rat L6 cells; type: cell-based
Trypanothione reductase [6] = biological target: T1, Trypanothione reductase (Trypanosoma cruzi, UniProt P28593); test: Inhibition of Trypanosoma cruzi X10/1 trypanothione reductase assessed as inhibition of thionitrobenzoate formation by microplate reader analysis
In short: (§1)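 Recombinant T. cruzi TR (Silvio X10/1) coupled to DTNB-driven trypanothione regeneration. Enzyme (20 mU/ml), 12 μM T[S]2 and 200 μM DTNB in pH 7.5 HEPES/EDTA/BSA/Tween 20 buffer are preincubated ≥15 min at room temperature with compound. The reaction is started with 300 μM NADPH. Final conditions are 6 μM T[S]2, 100 μM DTNB and 150 μM NADPH. TNB absorbance at 410 nm is read for 12.5 min. Titrations are run in triplicate.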

Leishmania donovani = test: Antiprotozoal activity against Leishmania donovani MHOM/ET/67/L82 amastigotes; type: functional, organism-based
[7] = tested on: Trypanosoma brucei rhodesiense; test: Antitrypanosomal activity against Trypanosoma brucei rhodesiense STIB900 bloodstream forms; type: functional, organism-based
Trypanosoma cruzi = test: Antiprotozoal activity against Trypanosoma cruzi Tulahuen C2C4 amastigotes; type: functional, organism-based
Trypanothione reductase [8] = biological target: T1, Trypanothione reductase; test: Inhibition of Trypanosoma cruzi trypanothione reductase assessed as inhibition of thionitrobenzoate formation by microplate reader analysis; in short: as §1
[9] = Cytotoxicity against human HT-29 cells; type: cell-based
[10] = biological target: Glutathione reductase (Homo sapiens); test: Inhibition of human glutathione reductase

T1 sequence (P28593 whole entry): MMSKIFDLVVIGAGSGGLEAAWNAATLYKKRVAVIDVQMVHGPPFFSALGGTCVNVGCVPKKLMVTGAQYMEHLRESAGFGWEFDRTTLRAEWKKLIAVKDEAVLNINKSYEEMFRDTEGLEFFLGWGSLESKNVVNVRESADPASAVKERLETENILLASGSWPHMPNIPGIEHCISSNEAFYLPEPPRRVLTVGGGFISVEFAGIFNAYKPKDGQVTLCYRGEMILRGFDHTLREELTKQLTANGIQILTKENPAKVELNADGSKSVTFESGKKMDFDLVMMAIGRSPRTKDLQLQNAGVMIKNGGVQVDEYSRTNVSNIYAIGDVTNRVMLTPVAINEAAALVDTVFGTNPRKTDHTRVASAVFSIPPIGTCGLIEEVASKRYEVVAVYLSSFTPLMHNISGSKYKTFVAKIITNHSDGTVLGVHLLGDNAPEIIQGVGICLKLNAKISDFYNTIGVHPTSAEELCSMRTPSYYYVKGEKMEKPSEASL

For `CCc1ccc2c(C)nc(NC3=NC(C)(C)C=C(C)N3)nc2c1`, the CL (Liver microsomes) was 0.09 mL/min/mg, the solubility [1] was > 100 µM and the pKa [2] was 2.4. The logD [3] was 0.7 and the solubility [4] was > 100 µM.
`CN1C2CCC1CC(=NOC(c1ccccc1)c1ccc(Cl)cc1)C2` (configuration not stated) gave a CL (Liver microsomes) of 0.031 mL/min/mg, an IC50 (Plasmodium falciparum) of 8 µM and a CC50 [5] of 35 µM. The IC50 (Trypanothione reductase [6]) was 33 µM, the IC50 (Leishmania donovani) was > 30 µM and the solubility [1] was > 100 µM. For the same compound, the pKa [2] was 8.34, the IC50 [7] was 3000 nM and the logD [3] was 2.9. For the same compound, the IC50 (Trypanosoma cruzi) was 0.1 µM and the solubility [4] was > 100 µM.
In the case of `CSc1nncc(-c2ccccc2)n1`, the IC50 (Trypanothione reductase [6]) is reported as > 100 µM.
For `S=C(Nc1ccccc1)NC1CCN(Cc2ccccc2)CC1`, the IC50 (Trypanothione reductase [8]) was 33 µM.
Work on `S=C(Nc1cccnc1)NC1CCN(Cc2ccccc2)CC1` yielded an IC50 (Plasmodium falciparum) of 8.6 µM, a CC50 [5] of 90 µM and an IC50 (Trypanothione reductase [6]) of 2 µM. For the same compound, the IC50 (Trypanothione reductase [8]) was 1 µM and 3 µM, the IC50 (Leishmania donovani) was > 30 µM and the IC50 [7] was 15000 nM. For the same compound, the IC50 (Trypanosoma cruzi) was > 30 µM.
In the case of `CN1/C(=C/C=C2\C=Nc3ccccc32)C=Cc2ccccc21`, the IC50 (Plasmodium falciparum) is reported as 0.2 µM, the CC50 [5] is reported as 14 µM and the IC50 (Trypanothione reductase [6]) is reported as 23 µM. For the same compound, the IC50 (Leishmania donovani) was 3 µM, the IC50 [7] was 100 nM and the IC50 (Trypanosoma cruzi) was 6 µM.
In the case of `CCCNC(=S)NC1CCN(Cc2ccccc2)CC1`, the IC50 (Trypanothione reductase [8]) is reported as > 100 µM.
With `O=C(Nc1cccnc1)NC1CCN(Cc2ccccc2)CC1` the IC50 (Trypanothione reductase [8]) was > 100 µM.
For `CCN1CCC(NC(=S)Nc2cccnc2)CC1`, the IC50 (Trypanothione reductase [8]) was > 100 µM.
For `CSc1nncc(-c2cnc(SC)c3c2CCCC3)n1`, the IC50 (Trypanothione reductase [6]) was > 100 µM.
In the case of `CCc1ccc2c(C)nc(NC3=NC(C)(C)CC(C)=N3)nc2c1`, the CL (Liver microsomes) is reported as 0.09 mL/min/mg, the IC50 (Trypanothione reductase [6]) is reported as 32 µM and the solubility [1] is reported as > 100 µM. The pKa [2] was 2, the logD [3] was 3.6 and the solubility [4] was > 100 µM.
`CCOc1ccc2c(C)nc(NC3=NC(C)(C)CC(C)=N3)nc2c1` showed an IC50 (Trypanothione reductase [6]) of 28 µM.
With `Cc1cc(C)c2nc(Nc3nc(C)c(C)c(O)n3)nc(C)c2c1` the IC50 (Trypanothione reductase [6]) was > 100 µM.
For `Cc1cc(C)c2c(C)nc(Nc3nc(C)cc(C)n3)nc2c1`, the IC50 (Plasmodium falciparum) was 4 µM, the CC50 [5] was 11 µM and the IC50 (Trypanothione reductase [6]) was > 100 µM. It also gave an IC50 (Leishmania donovani) of 32 µM, an IC50 [7] of 27000 nM and an IC50 (Trypanosoma cruzi) of 8 µM.
For `Cc1ccc2nc(Nc3nc(C)cc(C)n3)nc(C)c2c1`, the IC50 (Trypanothione reductase [6]) was > 100 µM.
With `Cc1cc(C)c2nc(NC(=N)N)nc(C)c2c1` the IC50 (Trypanothione reductase [6]) was > 100 µM.
`N=c1n(CCOc2ccccc2)c2ccccc2n1CCN1CCCCC1` gave a CC50 [9] of 42 µM, an IC50 (Plasmodium falciparum) of 2 µM and an IC50 (Trypanothione reductase [6]) of 9 µM. For the same compound, the IC50 (Leishmania donovani) was > 30 µM, the IC50 [7] was 600 nM and the IC50 (Trypanosoma cruzi) was 19 µM. For the same compound, the IC50 [10] was > 100 µM.
Work on `CC1=CC(C)(C)N=C(Nc2nc(C)c3cc(C)cc(C)c3n2)N1` yielded an IC50 (Plasmodium falciparum) of 2 µM, a CC50 [5] of 10 µM and an IC50 (Trypanothione reductase [6]) of 17 µM. The IC50 (Leishmania donovani) was 14 µM, the IC50 [7] was 1000 nM and the IC50 (Trypanosoma cruzi) was 6 µM.
`COc1nncc(-c2cnnc(SC)n2)n1` gave an IC50 (Plasmodium falciparum) of 0.2 µM, a CC50 [5] of 30 µM and an IC50 (Trypanothione reductase [6]) of 27 µM. For the same compound, the IC50 (Leishmania donovani) was 8 µM, the IC50 [7] was 5000 nM and the IC50 (Trypanosoma cruzi) was 15 µM.
For `Cc1nc(NC(=N)N)nc2ccccc12`, the IC50 (Plasmodium falciparum) was 42 µM, the CC50 [5] was > 64 µM and the IC50 (Trypanothione reductase [6]) was > 100 µM. For the same compound, the IC50 (Leishmania donovani) was > 64 µM, the IC50 [7] was 39000 nM and the IC50 (Trypanosoma cruzi) was 38 µM.
For `Nc1nc(N)nc(Nc2ccc([As]3SCC(CO)S3)cc2)n1` (configuration not stated) [MELARSOPROL], the IC50 [7] was 17 nM.
